Source: ChEMBL document CHEMBL5634116, “Strategies for developing retinoic acid receptor alpha-selective antagonists as novel agents for male contraception” (Eur J Med Chem, 2023)

Assays:
[1] = target: T1, Retinoic acid receptor alpha (Homo sapiens, UniProt P10276); assay: Antagonist activity at recombinant human RAR-alpha expressed in mammalian cells in presence of 9-cis-RA by luciferase reporter gene based transactivation assay; format: cell-based
T1 sequence (P10276 whole entry): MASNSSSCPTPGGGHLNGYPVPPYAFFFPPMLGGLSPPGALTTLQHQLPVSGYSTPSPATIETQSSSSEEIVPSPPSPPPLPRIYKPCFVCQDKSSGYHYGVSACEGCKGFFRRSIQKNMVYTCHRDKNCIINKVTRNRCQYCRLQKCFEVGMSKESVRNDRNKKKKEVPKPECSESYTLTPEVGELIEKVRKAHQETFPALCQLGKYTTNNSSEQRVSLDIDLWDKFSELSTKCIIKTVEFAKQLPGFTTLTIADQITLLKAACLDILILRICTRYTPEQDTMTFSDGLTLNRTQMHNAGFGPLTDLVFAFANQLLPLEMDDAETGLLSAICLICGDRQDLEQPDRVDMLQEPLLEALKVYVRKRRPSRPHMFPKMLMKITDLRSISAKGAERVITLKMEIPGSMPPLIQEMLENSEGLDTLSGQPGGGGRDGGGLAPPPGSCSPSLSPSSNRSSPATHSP
Procedure, shortened: (§1)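 Compounds 8-point dose response in triplicate, DMSO final 0.4%; overnight at 37 °C, 5% CO2; luminescence after 30 min detection reagent. IC50 by four-parameter logistic fit; agonist-free wells set background.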

[2] = target: T2, Retinoic acid receptor beta (Homo sapiens, UniProt P10826); assay: Antagonist activity at recombinant human RAR-beta expressed in mammalian cells in presence of ATRA by luciferase reporter gene based transactivation assay; format: cell-based
T2 sequence (P10826 whole entry): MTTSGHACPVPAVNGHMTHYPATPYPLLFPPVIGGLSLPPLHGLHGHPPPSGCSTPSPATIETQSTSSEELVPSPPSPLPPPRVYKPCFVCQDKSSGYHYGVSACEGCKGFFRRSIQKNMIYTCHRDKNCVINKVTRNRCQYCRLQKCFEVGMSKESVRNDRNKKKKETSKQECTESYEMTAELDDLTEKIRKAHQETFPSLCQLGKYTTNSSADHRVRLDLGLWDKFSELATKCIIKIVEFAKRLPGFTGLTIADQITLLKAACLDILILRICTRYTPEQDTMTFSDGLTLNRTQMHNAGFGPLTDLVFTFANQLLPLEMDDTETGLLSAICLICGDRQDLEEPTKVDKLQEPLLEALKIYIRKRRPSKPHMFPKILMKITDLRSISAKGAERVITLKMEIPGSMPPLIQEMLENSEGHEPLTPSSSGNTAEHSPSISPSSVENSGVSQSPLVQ

[3] = target: T3, Retinoic acid receptor gamma (Homo sapiens, UniProt P13631); assay: Antagonist activity at recombinant human RAR-gamma expressed in mammalian cells in presence of ATRA by luciferase reporter gene based transactivation assay; format: cell-based; procedure, shortened: as §1
T3 sequence (P13631 whole entry): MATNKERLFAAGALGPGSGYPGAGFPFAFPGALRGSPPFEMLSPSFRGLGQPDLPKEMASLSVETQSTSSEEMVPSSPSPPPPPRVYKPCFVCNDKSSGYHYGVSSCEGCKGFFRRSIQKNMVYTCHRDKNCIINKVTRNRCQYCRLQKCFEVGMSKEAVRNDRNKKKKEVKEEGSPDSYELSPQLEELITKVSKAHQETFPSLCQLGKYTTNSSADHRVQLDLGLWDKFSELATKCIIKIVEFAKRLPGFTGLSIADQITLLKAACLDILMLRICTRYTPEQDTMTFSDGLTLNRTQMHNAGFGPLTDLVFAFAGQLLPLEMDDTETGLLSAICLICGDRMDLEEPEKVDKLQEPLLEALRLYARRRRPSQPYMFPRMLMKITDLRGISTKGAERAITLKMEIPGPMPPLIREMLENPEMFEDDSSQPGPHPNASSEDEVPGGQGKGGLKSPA

[4] = target: T2, Retinoic acid receptor beta; assay: Agonist activity at recombinant human RAR-beta expressed in mammalian cells by luciferase reporter gene based transactivation assay; format: cell-based
Procedure, shortened: (§2)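 Human RAR-subtype luciferase reporter cells (RARE-driven). Compounds in DMSO (final 0.4%) tested as 8-point dose response in triplicate. Incubated overnight at 37 °C in 5% CO2, then detection reagent 30 min at r.t. and luminescence measured. EC50 by four-parameter logistic fit, mean ± SEM from geometric mean of log EC50 across independent experiments.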

[5] = target: T4, Retinoic acid receptor alpha (Homo sapiens) (UniProt P10276); assay: Agonist activity at recombinant human RAR-alpha expressed in mammalian cells by luciferase reporter gene based transactivation assay relative to control; format: cell-based
T4 sequence (whole entry): T1 sequence (P10276 whole entry)
Procedure, shortened: (§3)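 Transactivation in proprietary reporter cells expressing recombinant human RAR subtype with RARE-linked beetle luciferase. Compounds in DMSO (final 0.4%), 8-point dose response in triplicate; cells added, incubated overnight at 37 °C, 5% CO2, then luciferase reagent 30 min r.t., luminescence read.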

[6] = target: T5, Retinoic acid receptor beta (Homo sapiens) (UniProt P10826); assay: Agonist activity at recombinant human RAR-beta expressed in mammalian cells by luciferase reporter gene based transactivation assay relative to control; format: cell-based; procedure, shortened: as §3
T5 sequence (whole entry): T2 sequence (P10826 whole entry)

[7] = target: T3, Retinoic acid receptor gamma; assay: Agonist activity at recombinant human RAR-gamma expressed in mammalian cells by luciferase reporter gene based transactivation assay; format: cell-based; procedure, shortened: as §2
[8] = target: T6, Retinoic acid receptor gamma (Homo sapiens) (UniProt P13631); assay: Agonist activity at recombinant human RAR-gamma expressed in mammalian cells by luciferase reporter gene based transactivation assay relative to control; format: cell-based; procedure, shortened: as §3
T6 sequence (whole entry): T3 sequence (P13631 whole entry)

[9] = target: T1, Retinoic acid receptor alpha

| Compound | IC50 [1] | IC50 [2] | IC50 [3] | other results |
| --- | --- | --- | --- | --- |
| Cc1ccc(C2=CCC(C)(C)c3ccc(NC(=O)Nc4ccc(C(=O)O)cc4)cc32)cc1 | > 3.3 µM | 0.84 µM | > 3.3 µM | – |
| Cc1ccc(C2=CC(C)(C)Oc3ccc(S(=O)(=O)Nc4ccc(C(=O)O)cc4)cc32)cc1 | > 3.3 µM | > 3.3 µM | > 3.3 µM | – |
| CC1(C)CC=C(c2ccc(N3CCOCC3)cc2)c2cc(C(=O)Nc3ccc(C(=O)O)cc3)ccc21 | 1.1 µM | > 3.3 µM | 1.5 µM | – |
| CC1(C)CC=C(c2ccccc2)c2cc(NC(=O)Nc3ccc(C(=O)O)cc3)ccc21 | > 3.3 µM | > 3.3 µM | > 3.3 µM | – |
| Cc1ccc(C2=CCC(C)(C)c3ccc(N4CCc5cc(C(=O)O)ccc5C4)cc32)cc1 | > 3.3 µM | 0.35 µM | > 3.3 µM | – |
| CC1(C)CC=C(c2ccc(N3CCOCC3)cc2)c2cc(NC(=O)c3ccc(C(=O)O)c([N+](=O)[O-])c3)ccc21 | > 3.3 µM | > 3.3 µM | > 3.3 µM | – |
| CC1(C)CC=C(c2cnc3ccccc3c2)c2cc(C(=O)Nc3ccc(C(=O)O)cc3)ccc21 | 0.27 µM | 0.26 µM | 2.7 µM | – |
| CC1(C)CC=C(c2ccc(CN3CCOCC3)cc2)c2cc(C(=O)Nc3ccc(C(=O)O)cc3)ccc21 | 0.52 µM | 0.173 µM | > 3.3 µM | Emax [5]: 0%; Emax [6]: 0%; Emax [8]: 0% |
| Cc1ccc(C2=CC(C)(C)Oc3ccc(NS(=O)(=O)c4ccc(C(=O)O)cc4)cc32)cc1 | > 3.3 µM | > 3.3 µM | > 3.3 µM | – |
| Cc1ccc(C2=CCC(C)(C)c3ccc(-c4ccc5cc(C(=O)O)ccc5n4)cc32)cc1 | > 3.3 µM | 0.021 µM | 0.13 µM | – |
| Cc1ccc(C2=CCC(C)(C)c3ccc(C(=O)N4CCc5cc(C(=O)O)ccc5C4)cc32)cc1 | > 3.3 µM | > 3.3 µM | > 3.3 µM | – |

Further lines, with some results ahead:

| IC50 [1] | IC50 [2] | IC50 [3] | Compound | other results |
| --- | --- | --- | --- | --- |
| > 3.3 µM | > 3.3 µM | > 3.3 µM | Cc1ccc(C2=CC(C)(C)Oc3c(Br)cc(S(=O)(=O)Nc4ccc(C(=O)O)cc4)cc32)cc1 | – |
| > 3.3 µM | > 3.3 µM | > 3.3 µM | Cc1ccc(C2=CCC(C)(C)c3ccc(C(=O)NCc4ccc(C(=O)O)cc4)cc32)cc1 | – |
| > 3.3 µM | > 3.3 µM | > 3.3 µM | CC1(C)CC=C(c2ccccc2)c2cc(C(=O)NCc3ccc(C(=O)O)cc3)ccc21 | – |
| > 3.3 µM | > 3.3 µM | > 3.3 µM | Cc1ccc(C2=CC(C)(C)Oc3c(Br)cc(S(=O)(=O)Nc4cc(F)c(C(=O)O)c(F)c4)cc32)cc1 | – |
| 0.44 µM | > 3.3 µM | > 3.3 µM | CC1(C)CC=C(c2cccs2)c2cc(C(=O)Nc3ccc(C(=O)O)cc3)ccc21 | EC50 [4]: 0.015 µM; Emax [5]: 3%; Emax ([6]; filed as agonist): 167% |
| 0.43 µM | > 3.3 µM | > 3.3 µM | Cc1ccc(C2=CCC(C)(C)c3ccc(C(=O)Nc4cc(F)c(C(=O)O)c(F)c4)cc32)cc1 | – |
| > 3.3 µM | > 3.3 µM | > 3.3 µM | CC1(C)CC=C(c2ccc(N3CCOCC3)cc2)c2cc(NC(=O)Nc3ccc(C(=O)O)cc3)ccc21 | – |
| 0.029 µM | > 3.3 µM | 2.6 µM | Cc1ccc(C2=CCC(C)(C)c3ccc(C(=O)Nc4ccc(C(=O)O)cc4)cc32)cc1 | EC50 [4]: 0.055 µM; EC50 [7]: > 3.3 µM; Emax [5]: 9%; Emax ([6]; filed as agonist): 46%; Emax [8]: 15% |
| 0.0094 µM | – | 0.0075 µM | CC1(C)CC=C(c2ccccc2)c2cc(/C=C/c3ccc(C(=O)O)cc3)ccc21 | EC50 [7]: 0.12 µM; Emax [8]: 26%; IC50 [9]: ~0.01 µM |
| > 3.3 µM | > 3.3 µM | > 3.3 µM | Cc1ccc(C2=CC(C)(C)Oc3ccc(S(=O)(=O)Nc4cc(F)c(C(=O)O)c(F)c4)cc32)cc1 | – |
| 0.14 µM | > 3.3 µM | > 3.3 µM | CC1(C)CC=C(c2ccccc2)c2cc(C(=O)Nc3ccc(C(=O)O)cc3)ccc21 | EC50 [4]: 0.025 µM; EC50 [7]: 0.56 µM; Emax [5]: 4%; Emax ([6]; filed as agonist): 150%; Emax ([8]; filed as agonist): 47% |
| > 3.3 µM | > 3.3 µM | > 3.3 µM | CC1(C)CC=C(c2ccc(C(=O)N3CCOCC3)cc2)c2cc(NC(=O)c3ccc(C(=O)O)cc3)ccc21 | – |
| 1.5 µM | > 3.3 µM | > 3.3 µM | CC1(C)CC=C(c2ccc(CN3CCOCC3)cc2)c2cc(NC(=O)c3ccc(C(=O)O)cc3)ccc21 | – |
| > 3.3 µM | 0.73 µM | > 3.3 µM | CC1(C)CC=C(c2ccc(N3CCOCC3)cc2)c2cc(NC(=O)c3ccc(C(=O)O)cc3)ccc21 | – |
